Hits are enriched below; roughly 2.5% of the tested compounds scored in any of these assays.
NadD block: NadD (S. aureus) enzyme inhibition; purified NadD enzyme, colorimetric absorbance read-out; inhibition, % at 20 µM; hit rate 0.78% among 360,000; in the data active = inhibition above about 26%
SENP1 FRET inh: blocks the human SENP1 SUMO protease catalytic domain | inhibition, % at 10 µM | recombinant SENP1 catalytic domain, CyPet-SUMO1-YPet FRET cleavage | hit rate 0.21% among 360,000 | AID 624204;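 active = inhibition at least 30% at 10 µM, raw YFP signal under a set limit, fluorescence ratio 0.5 to 1.5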
Target sequence (Q9P0U3 419-644 limits assumed): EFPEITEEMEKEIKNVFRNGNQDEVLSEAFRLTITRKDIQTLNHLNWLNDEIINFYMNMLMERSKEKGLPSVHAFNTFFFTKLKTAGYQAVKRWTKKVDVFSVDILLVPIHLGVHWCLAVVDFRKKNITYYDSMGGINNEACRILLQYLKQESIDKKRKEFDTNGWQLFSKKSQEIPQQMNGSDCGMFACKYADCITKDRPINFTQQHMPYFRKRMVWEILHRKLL
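Test system: recombinant human SENP1 catalytic domain, His6-tagged / Medium: pH 8 Tris buffer with EDTA, NaCl, BME, BSA, NP40, catalase / Also added: SUMO1 FRET substrate flanked by Cypet and Ypet, 25 nM / Times: 50 min reaction at room temperature / Signal: FRET, CFP and YFP emission / Control set: no-enzyme low control and enzyme-plus-DMSO high control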
ABHD5 PLIN5 PPI: blocks binding of human ABHD5 to perilipin-5 | AID 602281 | inhibition, % at 4 µM | hit rate 0.78% among 360,000 | Q00G26+Q8WTS1 | Split G. princeps luciferase complementation, luminescence, 4 h;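 active = inhibition above the mean inhibition across every tested compound plus 3 SD, cut at about 22% in these data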
Beta2AR agonist: activates human beta-2 adrenergic receptor causing internalization; P07550; Am2.2-beta2AR cells, FAP receptor internalization, flow cytometry; response, % (concentration not given with the values); hit rate 0.43% among 340,000;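 active = response above a set limit, near 3 SD of response in nonfluorescent compounds, cut at about 42% in these data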
Target sequence (P07550 whole entry, looked up): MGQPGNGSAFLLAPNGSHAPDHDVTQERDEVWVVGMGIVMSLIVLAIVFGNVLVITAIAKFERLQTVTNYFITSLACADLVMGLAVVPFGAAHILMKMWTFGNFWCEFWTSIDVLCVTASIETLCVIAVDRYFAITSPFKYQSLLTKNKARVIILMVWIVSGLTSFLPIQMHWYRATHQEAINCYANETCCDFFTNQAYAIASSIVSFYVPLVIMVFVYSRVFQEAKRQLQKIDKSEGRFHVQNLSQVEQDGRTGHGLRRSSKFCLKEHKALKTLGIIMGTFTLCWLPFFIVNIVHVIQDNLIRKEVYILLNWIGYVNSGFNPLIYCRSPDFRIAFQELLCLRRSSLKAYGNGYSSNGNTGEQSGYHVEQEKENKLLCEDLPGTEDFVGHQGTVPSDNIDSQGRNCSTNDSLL
GRK2 inh: human GRK2 inhibition via aptamer displacement | bead flow cytometry, FAM-aptamer displacement from GRK2 | hit rate 0.59% among 330,000 | inhibition of aptamer binding, % at 10 µM | P25098;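 active = inhibition of aptamer binding above 40%, roughly 3 SD of noise, on plates passing a quality check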;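 note: median bead fluorescence of bound FAM aptamer so fluorescent compounds give negative values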
NadD conf: confirmation of Staphylococcus aureus NadD inhibitors | shares compounds with NadD block | purified S. aureus NadD, colorimetric enzyme assay | inhibition, % at 20 µM | hit rate 13% among 2,000 | AID 624309; in the data active = inhibition mostly above about 42%, no sharp cut-off; inactive = mostly below about 42%
Hits are given with their value; i = inactive; nt = no result shown.

SMILES	NadD block	SENP1 FRET inh	ABHD5 PLIN5 PPI	Beta2AR agonist	GRK2 inh	NadD conf
CC(C)N1C(=O)S/C(=C\c2ccc(-c3ccc(Cl)c(C(=O)O)c3)o2)C1=O	i	i	i	i	i	nt
CCCCn1c(-c2ccc(Cl)c(Cl)c2)nc2cc3[nH]c(=O)c(C(C)C)nc3cc21	38	i	i	i	i	i
CCc1ccc(C(=O)COC(=O)c2cccc(N3C(=O)c4c(C)nc5ccccc5c4C3=O)c2)cc1	36	i	i	i	i	i
COc1ccc(S(=O)(=O)Nc2cc(SCC(=O)O)c(O)c3ccccc23)cc1	i	i	i	i	i	nt
Nc1nc(SCC(=O)N2N=C3/C(=C/c4ccco4)CCCC3C2c2ccco2)n[nH]1 (stereo not drawn)	i	i	i	i	i	nt
Cc1ccc(-c2c(C(=O)Nc3ccccc3C)c(C)[nH]c(=S)c2C#N)o1	31	i	i	i	i	i
Cc1ccc(C)c(S(=O)(=O)N2CCN(C(=O)CN3C(=O)C4CC=CCC4C3=O)CC2)c1 (stereo not drawn)	i	i	i	i	nt	nt
O=C1NC[C@H](Cc2ccccc2)N(C[C@@H]2CCCN2C[C@H](Cc2ccc(O)cc2)N2C[C@H](Cc3ccc(O)cc3)N(CC3CCCCC3)C(=O)C2=O)C1=O	32	i	i	nt	nt	i
COc1ccc(NC(=O)c2cc(-c3ccco3)nc3ccccc23)cc1S(=O)(=O)N1CCOCC1	30	i	i	i	i	67
COc1ccc(-c2c(C)oc3c(CN4CCCCC4C)c(O)ccc3c2=O)cc1 (stereo not drawn)	i	i	i	i	i	nt
O=C(CCNS(=O)(=O)c1ccc(Br)cc1)NC1CCCCC1	i	i	i	i	i	nt
CCCN1C(=O)/C(=C/c2ccc(C)o2)NC1=S	nt	nt	nt	nt	i	nt
O=C(NNC(=S)NC(=O)c1sc2ccccc2c1Cl)c1ccc(Cl)cc1	36	i	i	i	i	i
C=CCOc1ccc(C(c2c(O)nc(SC)[nH]c2=O)c2c(O)nc(SC)[nH]c2=O)cc1	i	i	i	i	i	nt
CCc1ccc(CNC(=O)CCC(=O)n2ncc3cc(C)ccc32)cc1	i	i	i	i	i	nt
C=C(CN(C)C)C(=O)c1cc(C)ccc1C	32	i	67	i	nt	i
COc1ccc(CCNC(=O)c2cccs2)cc1OC	i	i	i	i	i	nt
Nc1cc(N)cc(Cc2ccccc2)c1	33	i	i	nt	nt	i
CC(NC(=O)C1CCCN1S(=O)(=O)c1cccc2nsnc12)c1ccccc1 (stereo not drawn)	i	i	i	i	i	nt
CCOC(=O)C1CCCN(C(=O)Cn2cnc3c2c(=O)n(C)c(=O)n3C)C1 (stereo not drawn)	i	i	i	i	i	nt
O=C(O)c1nn(Cc2ncc(-c3cccc(Cl)c3)o2)c(=O)c2ccccc12	34	i	i	i	i	i
C#CCN(C[C@H]1[C@H](OC(=O)NC2CC2)[C@H](OC(=O)NC2CC2)C[C@H]2C(=O)N(c3ccccc3)C(=O)[C@@H]12)S(=O)(=O)c1ccc(C)cc1	i	i	i	nt	nt	nt
O=C(NCC(c1ccc(F)cc1)N1CCOCC1)c1ccccc1F (stereo not drawn)	i	i	i	i	i	nt
O=C1C[C@@H]2c3c(cccc3CN1Cc1ccc(Cl)cc1)C[C@@H](O)[C@H]2O	i	i	i	i	nt	nt
O=C1CC(/C=C/c2ccc(Cl)cc2)=Nc2ccccc2N1	33	i	i	i	i	i
SMILES	NadD block	SENP1 FRET inh	ABHD5 PLIN5 PPI	Beta2AR agonist	GRK2 inh	NadD conf
c1ccc(-c2nc3c4ccccc4ccn3c2CN2CCOCC2)cc1	i	i	i	i	i	nt
Cc1ccc(NS(=O)(=O)c2cc(NC(=O)c3ccc4c(c3)NC(=O)CS4)ccc2Cl)c(C)c1	37	i	i	i	i	52
COc1ccccc1Cc1c(-c2ccco2)nc2cc(C)c(Br)c(C)n12	60	i	58	nt	nt	i
Cc1ccc(S(=O)(=O)N2CCCCC2)cc1NC(=O)CSc1ncccn1	i	i	i	i	i	nt
CC(C)C1Cc2[nH][nH]c(=O)c2C(C2CC2)O1 (stereo not drawn)	i	i	i	nt	nt	nt
COc1ccccc1C(=O)NCCC(=O)N1CC=C(c2ccccc2)CC1	42	i	24	i	i	i
Cc1ccc(-c2nc(N3CCOCC3)sc2C(=O)N2CCCCC2)cc1	i	i	i	i	i	nt
O=S(=O)(Nc1cccc(S(=O)(=O)N2CCCCC2)c1)c1ccc(Cl)s1	i	i	i	i	i	nt
Cc1cccc(NC(=O)c2nc[nH]c2C(=O)NC2CCN(C(=O)OC(C)(C)C)CC2)c1	i	i	i	i	i	nt
Cc1ccc(NC(=O)c2cc(-c3ccco3)nc3ccccc23)cc1S(=O)(=O)N1CCOCC1	63	i	i	i	i	60
O=C1NC[C@H](Cc2ccc(O)cc2)N(C[C@@H]2CCCN2C[C@H](Cc2ccc(O)cc2)N2C[C@H](Cc3ccccc3)N(CC3CCCCC3)C(=O)C2=O)C1=O	33	i	i	nt	nt	i
O=C1c2ccc(-c3ccc(Cl)c(C(F)(F)F)c3)cc2S(=O)(=O)c2cccc(C(=O)N3CCN(c4ccc(Cl)cn4)CC3)c21	55	i	i	i	i	i
N#Cc1c(-c2ccco2)cc(-c2ccc(F)cc2)nc1N	52	i	i	i	i	i
CCOC(=O)c1c(NC(=O)Cn2nc(C(=O)O)c3ccccc3c2=O)sc2c1CCC(C)C2 (stereo not drawn)	33	i	i	i	i	i
Cc1cnc(C=NNC(N)=S)c2cccc(N)c12	61	i	i	i	nt	i
C#CCN(C[C@H]1[C@H](OC(=O)NCc2ccccc2)[C@H](OC(=O)NCc2ccccc2)C[C@H]2C(=O)N(c3ccccc3)C(=O)[C@@H]12)S(=O)(=O)c1ccc(C)cc1	35	i	i	nt	nt	48
Cn1cc(C(=O)c2ccc(Cl)cc2Cl)cc1C(=O)N/N=C(\N)COc1ccc(Cl)cc1Cl	41	i	i	i	i	i
O=c1/c(=C/c2ccccn2)sc2nc3ccccc3n12	i	i	i	i	i	nt
CCC(=O)Nc1ccc(C(=O)COC(=O)c2nc3nccc(C)n3n2)cc1	46	i	i	i	i	86
C#CCN(C[C@H]1[C@H](OC(=O)Nc2cccs2)[C@H](OC(=O)Nc2cccs2)C[C@H]2C(=O)N(c3ccccc3)C(=O)[C@@H]12)S(=O)(=O)c1ccc(C)cc1	35	i	i	nt	nt	50
CC(C)CC(=O)Nc1ccc(C(=O)COC(=O)Cc2n[nH]c(=O)c3ccccc23)cc1	i	i	i	i	i	nt
Nc1cc(Cc2ccccc2)ccc1O	i	i	i	i	nt	nt
CCCCCCCCCC(=O)NNC(=O)c1c(O)c2ccccc2n(CCC)c1=O	38	i	i	i	i	i
N#Cc1ccc(NC(=O)Nc2ccc(Oc3ccc(NC(=O)Nc4ccc(C#N)cc4)cc3)cc2)cc1	28	i	i	i	i	i
O=C(/C=C/c1ccc2c(c1)S(=O)(=O)N(Cc1ccccc1)[C@H]2CC(=O)N1CCOCC1)N1CCOCC1	i	i	i	i	i	nt
Cc1cc(C)n2nc(SCC(=O)Nc3ccc(O)cc3)nc2n1	i	i	i	i	i	nt
Cc1ccc(C2CC(=O)Oc3cc(C)c(Br)c(C)c32)cc1 (stereo not drawn)	i	i	i	i	i	nt
COCCn1c(=O)[nH]c2cc(C(=O)Nc3cc(OC)c(OC)c(OC)c3)ccc2c1=O	i	i	i	i	i	nt
Cc1nc(SCc2nc3cc(Cl)c(F)cc3[nH]2)c2oc3ccccc3c2n1	37	i	i	i	i	i
O=C(CCCn1c(=S)[nH]c2cc3c(cc2c1=O)OCO3)NCCc1ccccc1Cl	i	i	i	i	i	nt
